Experimental findings from ChEMBL document CHEMBL3244185, “Synthesis and antiprotozoal activity of 2,5-bis(4-guanylphenyl)furans” (J Med Chem, 1977) are described below.

One data set concerns Plasmodium berghei. The experiment in a line: Antimalarial activity against Plasmodium berghei infected in mouse up to 640 mg/kg, sc administered 72 hrs post infection. Format: functional, organism-based. The arrangement: dose 640 mg/kg. The method, boiled down: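 Antimalarial screen in P. berghei-infected mice, doses in mg/kg. The read-out is the gain in mean survival time of treated animals over untreated controls. Toxicity is recorded at the dose levels tested.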

Data set [1] concerns Trypanosoma brucei rhodesiense. The data set can be described thus: Antitrypanosomal activity against Trypanosoma rhodesiense CT infected in ICR/HA Swiss mouse assessed as 30-day increase in survival time at 40 mg/kg relative to control. Format: functional, organism-based. The arrangement: dose 40 mg/kg. In outline: (§1)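 Mice infected with T. rhodesiense, dosed per mg of compound per kg body weight, five mice per dose level. A cure means survival extended 30 days beyond untreated controls, so at most five cures per dose. Non-curative effects are given as ΔMST, the gain in mean survival time in days versus controls. Toxic deaths are flagged separately.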

The test system of data set [2] is Trypanosoma brucei rhodesiense. The experiment in a line: Antitrypanosomal activity against Trypanosoma rhodesiense CT infected in ICR/HA Swiss mouse assessed as 30-day increase in survival time at 160 mg/kg relative to control. The class given is functional, organism-based. Also on record: dose 160 mg/kg. In outline:
as §1

Data set [3] has as its system Trypanosoma brucei rhodesiense. The data set can be described thus: Antitrypanosomal activity against Trypanosoma rhodesiense CT infected in ICR/HA Swiss mouse assessed as increase in mean survival time at 0.42 mg/kg. Format: functional. The method, boiled down:
(§2)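 Mice, five per dosage level, each dosed in mg of compound per kg body weight. ΔMST is the increase in mean survival time of treated over untreated infected controls, in days. A cure is a 30-day survival increase over controls, with at most five cures per dose. Deaths attributed to compound toxicity were scored as toxic deaths.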

Data set [4] has as its system Trypanosoma brucei rhodesiense. The experiment in a line: Antitrypanosomal activity against Trypanosoma rhodesiense CT infected in ICR/HA Swiss mouse assessed as 30-day increase in survival time at 20 mg/kg relative to control. The class given is functional, organism-based. Also on record: dose 20 mg/kg. The method, boiled down:
as §1

In data set [5] the test system is Trypanosoma brucei rhodesiense. The data set can be described thus: Antitrypanosomal activity against Trypanosoma rhodesiense CT infected in ICR/HA Swiss mouse assessed as 30-day increase in survival time at 80 mg/kg relative to control. The class given is functional, organism-based. Also on record: dose 80 mg/kg. In outline:
as §1

The test system of data set [6] is Trypanosoma brucei rhodesiense. The experiment in a line: Antitrypanosomal activity against Trypanosoma rhodesiense CT infected in ICR/HA Swiss mouse assessed as 30-day increase in survival time at 10 mg/kg relative to control. The class given is functional, organism-based. Also on record: dose 10 mg/kg. The method, boiled down: as §1
The test system of data set [7] is Trypanosoma brucei rhodesiense. The data set can be described thus: Antitrypanosomal activity against Trypanosoma rhodesiense CT infected in ICR/HA Swiss mouse assessed as increase in mean survival time at 0.83 mg/kg. Format: functional. In outline: as §2
Data set [8] deals with Trypanosoma brucei rhodesiense. The data set can be described thus: Antitrypanosomal activity against Trypanosoma rhodesiense CT infected in ICR/HA Swiss mouse assessed as increase in mean survival time at 2.5 mg/kg. Format: functional. The method, boiled down:
as §2

The test system of data set [9] is Trypanosoma brucei rhodesiense. The data set can be described thus: Antitrypanosomal activity against Trypanosoma rhodesiense CT infected in ICR/HA Swiss mouse assessed as increase in mean survival time at 1.25 mg/kg. Format: functional. In outline:
as §2

Data set [10] deals with Trypanosoma brucei rhodesiense. The experiment in a line: Antitrypanosomal activity against Trypanosoma rhodesiense CT infected in ICR/HA Swiss mouse assessed as increase in mean survival time at 0.21 mg/kg. Format: functional. The method, boiled down:
as §2

Data set [11] has as its system Trypanosoma brucei rhodesiense. The experiment in a line: Antitrypanosomal activity against Trypanosoma rhodesiense CT infected in ICR/HA Swiss mouse assessed as 30-day increase in survival time at 320 mg/kg relative to control. The class given is functional, organism-based. Also on record: dose 320 mg/kg. The method, boiled down: as §1
Data set [12] deals with Mus musculus. The data set can be described thus: Toxicity in ICR/HA Swiss mouse infected with Trypanosoma rhodesiense CT assessed as mortality at 640 mg/kg. The class given is organism-based. Also on record: dose 640 mg/kg. The following applies: in vivo. The method, boiled down: as §2
The subject of data set [13] is Mus musculus. The data set can be described thus: Toxicity in ICR/HA Swiss mouse infected with Trypanosoma rhodesiense CT assessed as mortality at 320 mg/kg. The class given is organism-based. The arrangement: dose 320 mg/kg. The following applies: in vivo. In outline:
as §2

Data set [14] concerns Mus musculus. The experiment in a line: Toxicity in ICR/HA Swiss mouse infected with Trypanosoma rhodesiense CT assessed as mortality at 160 mg/kg. The class given is organism-based. Also on record: dose 160 mg/kg. The following applies: in vivo. The method, boiled down: as §2
For data set [15], the system named is Trypanosoma brucei rhodesiense. The data set can be described thus: Antitrypanosomal activity against Trypanosoma rhodesiense CT infected in ICR/HA Swiss mouse assessed as increase in mean survival time at 40 mg/kg. The class given is functional. The method, boiled down: as §2
The subject of data set [16] is Trypanosoma brucei rhodesiense. The experiment in a line: Antitrypanosomal activity against Trypanosoma rhodesiense CT infected in ICR/HA Swiss mouse assessed as increase in mean survival time at 20 mg/kg. The class given is functional. In outline:
as §2

Data set [17] has as its system Trypanosoma brucei rhodesiense. The data set can be described thus: Antitrypanosomal activity against Trypanosoma rhodesiense CT infected in ICR/HA Swiss mouse assessed as increase in mean survival time at 5 mg/kg. Format: functional. The method, boiled down: as §2
Data set [18] has as its system Mus musculus. The experiment in a line: Toxicity in ICR/HA Swiss mouse infected with Trypanosoma rhodesiense CT assessed as mortality at 20 mg/kg. The following applies: in vivo. Format: organism-based. Also on record: dose 20 mg/kg. The method, boiled down: as §2
Data set [19] relates to Mus musculus. The data set can be described thus: Toxicity in ICR/HA Swiss mouse infected with Trypanosoma rhodesiense CT assessed as mortality at 40 mg/kg. Format: organism-based. Also on record: dose 40 mg/kg. The following applies: in vivo. In outline: as §2

SMILES strings stand for the structures. Active and inactive are the calls of the source. No cut-off for these calls is given here.

`N[C+](N)c1ccc(-c2oc(-c3ccc([C+](N)N)cc3)c(Cl)c2Cl)cc1.[Cl-].[Cl-]`: in the data set with Plasmodium berghei, the outcome was inactive. Also, the result in [1], in [2], in data set [4], in data set [5], in data set [6] and in [11] was Active. For the same compound, the Survival in data set [3] came to 0.4 days; in data set [7] it was 0.8 days; in [8] it was 6.2 days; in data set [9] it was 2 days; in data set [10] it was 0.2 days.

In the case of `CN1CCN[C+]1c1ccc(-c2ccc(-c3ccc([C+]4NCCN4C)cc3)o2)cc1.[Cl-].[Cl-]`, in the data set on Plasmodium berghei, the outcome was inactive. Further, the Activity result in the data set with Mus musculus [12], in the data set with Mus musculus [13] and with Mus musculus [14] was “Toxic” throughout. Moreover, the result in data set [5] was Active. The values for the Survival in data set [15] and in [16] were 5.5 days and 1.1 days, respectively.

With `CN1CCCN[C+]1c1ccc(-c2ccc(-c3ccc([C+]4NCCCN4C)cc3)o2)cc1.[Cl-].[Cl-]`, the figures for the Survival in data set [17] and in [8] were 0.7 days and 0.3 days, respectively. In addition, the result in the data set with Plasmodium berghei was inactive. Besides, the Activity result with Mus musculus [12], in the data set with Mus musculus [18], with Mus musculus [14] and with Mus musculus [19] was “Toxic” in each case.
